Experimental data as given in ChEMBL document CHEMBL3804775, “Development of a Potent, Specific CDK8 Kinase Inhibitor Which Phenocopies CDK8/19 Knockout Cells” (ACS Med Chem Lett, 2016).
pEC50, pIC50: −log10 of the molar value. Converted amounts (≈) assume the structure as drawn. The source made the active and inactive calls. No cut-off for these calls is given here.

Legend:
[1] = target: CDK8/Cyclin C (Homo sapiens, UniProt P49336); assay: Inhibition of full length human recombinant His-tagged CDK8/Cyclin C expressed in baculovirus expression system by fluorescence polarization assay
Sequence of CDK8/Cyclin C (P49336 whole entry): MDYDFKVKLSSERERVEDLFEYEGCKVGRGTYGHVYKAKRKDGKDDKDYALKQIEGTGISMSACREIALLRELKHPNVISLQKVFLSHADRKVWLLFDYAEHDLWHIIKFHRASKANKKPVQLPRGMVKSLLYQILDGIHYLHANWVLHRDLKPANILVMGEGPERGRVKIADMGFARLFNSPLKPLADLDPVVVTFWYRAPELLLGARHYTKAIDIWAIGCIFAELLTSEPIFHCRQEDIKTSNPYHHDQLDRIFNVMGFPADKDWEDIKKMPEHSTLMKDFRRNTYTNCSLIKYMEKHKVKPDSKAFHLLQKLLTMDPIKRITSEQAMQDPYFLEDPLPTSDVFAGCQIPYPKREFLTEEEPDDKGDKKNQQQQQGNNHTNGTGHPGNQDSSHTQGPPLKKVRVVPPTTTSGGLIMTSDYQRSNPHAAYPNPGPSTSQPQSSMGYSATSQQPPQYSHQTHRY
Sequence of CDK8/Cyclin C (P24863 whole entry, further chain): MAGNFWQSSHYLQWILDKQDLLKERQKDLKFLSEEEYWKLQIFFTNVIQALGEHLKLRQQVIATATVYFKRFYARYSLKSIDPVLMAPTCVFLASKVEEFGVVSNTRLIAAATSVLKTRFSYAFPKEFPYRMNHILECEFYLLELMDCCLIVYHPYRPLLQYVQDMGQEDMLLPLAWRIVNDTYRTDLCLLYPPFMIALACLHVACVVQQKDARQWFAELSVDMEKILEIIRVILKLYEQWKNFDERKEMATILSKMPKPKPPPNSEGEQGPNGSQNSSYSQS

[2] = Plasma protein binding in human; assay type: ADME, cell-free; conditions: read-out: PPB (converted)
[3] = Plasma protein binding in rat; assay type: ADME, cell-free; conditions: read-out: PPB (converted)
[4] = Plasma protein binding in mouse; assay type: ADME, cell-free; conditions: read-out: PPB (converted)
[5] = Antiproliferative activity against human HCT116 cells after 72 hrs by Celltiter-Glo reagent based assay in presence of 10% fetal bovine serum; assay type: functional, cell-based; conditions: HCT-116, 72 h
[6] = Antiproliferative activity against human HCT116 cells after 72 hrs by Celltiter-Glo reagent based assay in presence of 0.625% fetal bovine serum; assay type: functional, cell-based; conditions: HCT-116, 72 h
[7] = Permeability from apical to basolateral side in MDCK cells; assay type: ADME, cell-based, Canis lupus familiaris; conditions: dog, read-out: permeability
[8] = Kinetic solubility in DMSO/phosphate buffered saline at pH 7.4 at 200 uM after 24 hrs by UHPLC based chemiluminescent nitrogen detection method; assay type: physicochemical; conditions: read-out: Kinetic_solubility
[9] = Ratio of EC50 for antiproliferative activity against human HCT116 cells after 72 hrs by Celltiter-Glo reagent based assay to IC50 for inhibition of full length human recombinant His-tagged CDK8/Cyclin C expressed in baculovirus expression system by fluorescence polarization assay; design: species or system HCT-116
[10] = target: CDK9/cyclin T1 (Homo sapiens) (UniProt O60563+P50750); assay: Inhibition of full length human recombinant His-tagged CDK9/Cyclin T expressed in baculovirus expression system using Cdk7/9tide as substrate at 0.1 uM by adapta assay relative to control
Method in brief: (§1)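 Single-point kinase selectivity screen at 0.1 μM compound across a panel of 52 kinases, recorded as percent inhibition for each kinase.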

[11] = target: Glycogen synthase kinase-3 alpha (Homo sapiens) (UniProt P49840); assay: Inhibition of recombinant GSK3alpha (unknown origin) at 0.1 uM relative to control
Sequence of Glycogen synthase kinase-3 alpha (Homo sapiens) (P49840 2-483 limits assumed): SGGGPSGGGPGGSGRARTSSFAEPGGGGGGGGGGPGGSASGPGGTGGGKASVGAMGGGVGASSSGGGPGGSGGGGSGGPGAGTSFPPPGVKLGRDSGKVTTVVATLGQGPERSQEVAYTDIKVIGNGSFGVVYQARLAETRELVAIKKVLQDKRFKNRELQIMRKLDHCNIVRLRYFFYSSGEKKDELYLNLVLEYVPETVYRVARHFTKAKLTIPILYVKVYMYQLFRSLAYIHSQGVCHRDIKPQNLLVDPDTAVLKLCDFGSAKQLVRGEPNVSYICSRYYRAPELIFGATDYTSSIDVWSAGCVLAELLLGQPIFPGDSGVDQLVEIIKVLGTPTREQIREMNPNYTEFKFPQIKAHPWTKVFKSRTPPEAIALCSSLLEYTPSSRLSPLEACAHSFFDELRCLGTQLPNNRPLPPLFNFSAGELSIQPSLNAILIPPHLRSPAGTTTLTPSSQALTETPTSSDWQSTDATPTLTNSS
Method in brief: (§2)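 Single-concentration screen at 0.1 μM within a 52-kinase selectivity panel, with percent inhibition reported for each kinase.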

[12] = target: T1, Homeodomain-interacting protein kinase 4 (Homo sapiens) (UniProt Q8NE63); assay: Inhibition of full length human recombinant N-terminal GST-tagged HIPK4 expressed in baculovirus expression system using Ser/Thr peptide 18 substrate at 0.1 uM by Z-Lyte assay relative to control; method in brief: as §2
T1 sequence (whole entry): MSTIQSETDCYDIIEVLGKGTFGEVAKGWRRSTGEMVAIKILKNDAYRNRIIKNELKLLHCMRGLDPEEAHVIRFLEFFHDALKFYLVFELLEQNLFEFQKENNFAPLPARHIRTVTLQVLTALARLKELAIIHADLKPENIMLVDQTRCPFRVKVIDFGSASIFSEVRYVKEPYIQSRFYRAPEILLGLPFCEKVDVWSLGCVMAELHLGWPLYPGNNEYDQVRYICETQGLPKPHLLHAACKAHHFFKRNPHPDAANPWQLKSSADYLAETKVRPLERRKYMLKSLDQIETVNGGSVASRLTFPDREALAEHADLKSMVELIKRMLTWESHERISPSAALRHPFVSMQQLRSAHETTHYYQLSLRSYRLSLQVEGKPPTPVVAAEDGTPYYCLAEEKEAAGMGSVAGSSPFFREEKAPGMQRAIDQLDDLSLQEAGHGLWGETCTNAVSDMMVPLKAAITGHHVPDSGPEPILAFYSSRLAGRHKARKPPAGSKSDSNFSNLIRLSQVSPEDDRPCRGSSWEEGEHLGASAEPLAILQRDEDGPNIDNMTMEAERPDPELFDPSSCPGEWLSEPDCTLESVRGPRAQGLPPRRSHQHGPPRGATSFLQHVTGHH

[13] = target: Serine/threonine-protein kinase Nek4 (Homo sapiens) (UniProt P51957); assay: Inhibition of full length human recombinant GST-tagged NEK4 expressed in baculovirus expression system using Ser/Thr peptide 17 substrate at 0.1 uM by Z-Lyte assay relative to control; method in brief: as §1
Sequence of Serine/threonine-protein kinase Nek4 (Homo sapiens) (P51957 whole entry, looked up, the tested form may be a part): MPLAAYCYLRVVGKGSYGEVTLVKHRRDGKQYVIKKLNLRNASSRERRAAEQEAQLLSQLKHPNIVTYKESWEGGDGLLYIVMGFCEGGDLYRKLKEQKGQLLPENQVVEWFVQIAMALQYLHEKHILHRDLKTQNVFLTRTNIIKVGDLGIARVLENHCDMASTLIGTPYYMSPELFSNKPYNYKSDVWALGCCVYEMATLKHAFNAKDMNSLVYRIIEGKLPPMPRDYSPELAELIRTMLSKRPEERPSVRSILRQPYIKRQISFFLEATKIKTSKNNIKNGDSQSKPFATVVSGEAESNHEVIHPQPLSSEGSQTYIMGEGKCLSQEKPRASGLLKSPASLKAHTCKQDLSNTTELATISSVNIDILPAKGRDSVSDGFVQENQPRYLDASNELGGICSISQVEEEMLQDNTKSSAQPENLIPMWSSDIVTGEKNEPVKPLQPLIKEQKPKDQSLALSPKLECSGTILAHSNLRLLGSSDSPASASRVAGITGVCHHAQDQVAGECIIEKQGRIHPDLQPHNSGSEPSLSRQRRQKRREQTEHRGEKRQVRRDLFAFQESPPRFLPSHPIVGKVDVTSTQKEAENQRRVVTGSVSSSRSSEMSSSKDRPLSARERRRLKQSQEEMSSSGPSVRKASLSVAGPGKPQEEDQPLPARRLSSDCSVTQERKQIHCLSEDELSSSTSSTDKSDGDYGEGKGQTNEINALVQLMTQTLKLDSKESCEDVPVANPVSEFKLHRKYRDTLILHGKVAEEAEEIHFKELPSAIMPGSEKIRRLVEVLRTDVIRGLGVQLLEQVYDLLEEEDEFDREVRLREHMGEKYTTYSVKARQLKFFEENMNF

[14] = target: PAS domain-containing serine/threonine-protein kinase (Homo sapiens) (UniProt Q96RG2); assay: Inhibition of human recombinant GST-tagged PASK (879 to 1323 residues) expressed in baculovirus expression system at 0.1 uM relative to control; method in brief: as §1
Sequence of PAS domain-containing serine/threonine-protein kinase (Homo sapiens) (Q96RG2 whole entry, the tested form may be a part): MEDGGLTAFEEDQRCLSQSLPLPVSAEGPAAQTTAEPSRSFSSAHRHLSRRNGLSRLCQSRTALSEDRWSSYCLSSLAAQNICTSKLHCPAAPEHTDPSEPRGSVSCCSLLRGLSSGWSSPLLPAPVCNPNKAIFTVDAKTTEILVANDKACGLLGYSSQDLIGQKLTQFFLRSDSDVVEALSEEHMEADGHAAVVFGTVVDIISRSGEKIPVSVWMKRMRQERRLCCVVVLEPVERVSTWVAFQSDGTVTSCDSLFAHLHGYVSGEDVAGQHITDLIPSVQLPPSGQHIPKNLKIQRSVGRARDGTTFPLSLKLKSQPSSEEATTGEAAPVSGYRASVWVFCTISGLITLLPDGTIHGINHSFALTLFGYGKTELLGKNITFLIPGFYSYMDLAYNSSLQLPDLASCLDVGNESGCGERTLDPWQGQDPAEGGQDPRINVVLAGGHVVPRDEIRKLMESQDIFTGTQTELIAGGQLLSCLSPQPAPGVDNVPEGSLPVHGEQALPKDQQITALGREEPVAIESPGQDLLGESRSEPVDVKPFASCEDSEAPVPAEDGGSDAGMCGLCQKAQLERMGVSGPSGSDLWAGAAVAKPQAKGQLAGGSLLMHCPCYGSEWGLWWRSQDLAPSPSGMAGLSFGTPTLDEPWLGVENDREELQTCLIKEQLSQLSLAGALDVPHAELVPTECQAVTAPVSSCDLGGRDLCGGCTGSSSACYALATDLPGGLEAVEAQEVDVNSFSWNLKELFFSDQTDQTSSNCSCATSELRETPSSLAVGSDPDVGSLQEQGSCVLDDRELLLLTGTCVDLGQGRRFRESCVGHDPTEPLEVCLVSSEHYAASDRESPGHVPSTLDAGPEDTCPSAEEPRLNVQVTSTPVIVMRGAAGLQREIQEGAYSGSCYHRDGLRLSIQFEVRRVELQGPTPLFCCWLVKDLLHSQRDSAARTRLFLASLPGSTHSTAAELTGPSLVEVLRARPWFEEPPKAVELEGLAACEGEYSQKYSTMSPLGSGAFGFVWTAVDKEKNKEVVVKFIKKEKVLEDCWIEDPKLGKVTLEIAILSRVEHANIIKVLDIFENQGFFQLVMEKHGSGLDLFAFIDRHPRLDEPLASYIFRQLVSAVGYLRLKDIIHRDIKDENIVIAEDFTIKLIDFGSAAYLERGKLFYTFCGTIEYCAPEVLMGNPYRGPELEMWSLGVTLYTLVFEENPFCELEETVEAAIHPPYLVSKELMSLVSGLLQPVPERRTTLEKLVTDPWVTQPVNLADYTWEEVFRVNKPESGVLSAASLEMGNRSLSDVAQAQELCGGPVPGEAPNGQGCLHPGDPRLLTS

[15] = target: CDK9/cyclin T1 (Homo sapiens, UniProt P50750); assay: Inhibition of full length human recombinant His-tagged CDK9/Cyclin T expressed in baculovirus expression system using Cdk7/9tide as substrate by adapta assay
Sequence of CDK9/cyclin T1 (O60563 whole entry): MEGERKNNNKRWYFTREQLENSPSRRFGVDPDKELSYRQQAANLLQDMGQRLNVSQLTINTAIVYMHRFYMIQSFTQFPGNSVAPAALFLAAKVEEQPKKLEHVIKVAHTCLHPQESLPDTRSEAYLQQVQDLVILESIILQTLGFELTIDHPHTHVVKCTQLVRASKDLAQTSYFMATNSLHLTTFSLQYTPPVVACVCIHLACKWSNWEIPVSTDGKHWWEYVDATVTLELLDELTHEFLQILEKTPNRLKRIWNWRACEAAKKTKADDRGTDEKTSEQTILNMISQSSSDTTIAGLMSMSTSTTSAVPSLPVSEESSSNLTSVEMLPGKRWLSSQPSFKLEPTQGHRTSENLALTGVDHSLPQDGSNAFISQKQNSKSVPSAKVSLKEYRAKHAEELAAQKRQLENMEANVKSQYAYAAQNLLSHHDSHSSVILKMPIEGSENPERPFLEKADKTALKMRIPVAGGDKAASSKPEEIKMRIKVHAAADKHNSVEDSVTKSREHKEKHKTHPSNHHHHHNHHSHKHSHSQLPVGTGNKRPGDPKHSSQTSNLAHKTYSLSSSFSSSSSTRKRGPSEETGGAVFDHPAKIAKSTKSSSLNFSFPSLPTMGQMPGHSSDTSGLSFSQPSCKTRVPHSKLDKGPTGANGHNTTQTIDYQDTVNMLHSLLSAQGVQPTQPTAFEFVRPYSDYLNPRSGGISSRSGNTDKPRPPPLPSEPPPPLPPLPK
Sequence of CDK9/cyclin T1 (P50750 whole entry): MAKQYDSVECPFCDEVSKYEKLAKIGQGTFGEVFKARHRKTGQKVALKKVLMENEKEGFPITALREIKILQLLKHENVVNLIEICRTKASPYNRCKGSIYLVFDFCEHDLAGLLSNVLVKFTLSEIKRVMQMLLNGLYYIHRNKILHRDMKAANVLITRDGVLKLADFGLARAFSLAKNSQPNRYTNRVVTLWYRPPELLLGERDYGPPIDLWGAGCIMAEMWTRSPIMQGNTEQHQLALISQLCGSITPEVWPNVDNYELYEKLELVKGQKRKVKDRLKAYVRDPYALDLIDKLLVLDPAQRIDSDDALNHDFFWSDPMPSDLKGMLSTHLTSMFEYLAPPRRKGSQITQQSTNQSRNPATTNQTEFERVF

[16] = tested on: HCT-116; assay: Antiproliferative activity against CDK8 knockout human HCT116 cells after 72 hrs by Celltiter-Glo reagent based assay; assay type: functional, cell-based
Method in brief: (§3)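 HCT-116 CDK8 knockout and CDK8/CDK19 double knockout clones, derived from wild-type HCT-116, were incubated alongside the parent line with varying concentrations of compound. Cell viability was read at 72 h to give growth-inhibition curves.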

[17] = tested on: HCT-116; assay: Antiproliferative activity against CDK8/CDK19 double knockout human HCT116 cells after 72 hrs by Celltiter-Glo reagent based assay; assay type: functional, cell-based; method in brief: as §3

pIC50 [1]	fraction unbound [2]	fraction unbound [3]	fraction unbound [4]	Papp A→B [7]	solubility kinetic at 24 h, 200 µM [8]	SMILES	other results
8.55	0.002	0.003	0.003	–	–	O=C(O)c1cc2c(Oc3ccc(Cl)cc3)cncc2s1	pEC50 [5]: < 5.00; pEC50 [6]: < 5.00
7.21	–	–	–	–	–	COC(=O)c1cc2c(Oc3ccc(Cl)cc3)cncc2s1	–
8.70	–	–	–	0.8 ×10⁻⁶ cm/s	–	CC(=O)Nc1ccc(Oc2cncc3sc(-c4nnn[nH]4)cc23)cc1	–
8.10	0.007	0.008	0.012	–	10 µM (≈ 3.19 µg/mL)	Cc1ncc(Oc2ccc(Cl)cc2)c2cc(C(N)=O)sc12	pEC50 [5]: < 5.00; pEC50 [6]: 5.06; Ratio [9]: 1000
7.68	0.227	0.232	0.217	–	7 µM (≈ 2.19 µg/mL)	NC(=O)c1ccc(Oc2cncc3sc(C(N)=O)cc23)cc1	–
9.15	–	–	–	24 ×10⁻⁶ cm/s	–	Ic1ccc(Oc2cncc3sc(-c4nn[nH]n4)cc23)cc1	inhibition [10]: > 30%; inhibition [11]: > 80%; inhibition [12]: > 80%; inhibition [13]: > 30%; inhibition [14]: > 50%
7.12	–	–	–	–	–	CN(C)C(=O)c1cc2c(Oc3ccc(Cl)cc3)cncc2s1	–
7.54	< 0.001	< 0.001	< 0.001	–	–	CCC(=O)c1cc2c(Oc3ccc(Cl)cc3)cncc2s1	–
7.80	–	–	–	–	–	CCNC(=O)c1cc2c(Oc3ccc(Cl)cc3)cncc2s1	–
9.00	–	–	–	2.5 ×10⁻⁶ cm/s	–	N#Cc1ccc(Oc2cncc3sc(-c4nnn[nH]4)cc23)cc1	pEC50 [5]: < 5.00; pEC50 [6]: < 5.00
8.09	0.015	0.01	0.023	–	–	CNC(=O)c1cc2c(Oc3ccc(Cl)cc3)cncc2s1	–
7.60	0.064	0.06	0.098	–	10 µM (≈ 3 µg/mL)	COc1ccc(Oc2cncc3sc(C(N)=O)cc23)cc1	–
8.22	0.028	0.041	0.039	–	< 1 µM	Cc1ccc(Oc2cncc3sc(C(N)=O)cc23)cc1	–
8.52	–	–	–	1.9 ×10⁻⁶ cm/s	–	NC(=O)c1ccc(-c2ccc(Oc3cncc4sc(-c5nn[nH]n5)cc34)cc2)cc1	inhibition [10]: > 50%; inhibition [11]: > 80%; inhibition [12]: > 80%; inhibition [13]: > 80%; inhibition [14]: > 80%
8.36	–	–	–	0.7 ×10⁻⁶ cm/s	–	NC(=O)c1ccc(Oc2cncc3sc(-c4nnn[nH]4)cc23)cc1	–
8.08	–	–	–	4.1 ×10⁻⁶ cm/s	–	c1ccc(Oc2cncc3sc(-c4nn[nH]n4)cc23)cc1	–
7.49	0.003	0.002	0.003	–	–	CC(=O)c1cc2c(Oc3ccc(Cl)cc3)cncc2s1	–

pIC50 [1]	fraction unbound [2]	fraction unbound [3]	fraction unbound [4]	Papp A→B [7]	solubility kinetic at 24 h, 200 µM [8]	SMILES	other results
8.21	–	–	–	–	6.3 µM (≈ 1.92 µg/mL)	NC(=O)c1cc2c(Oc3ccc(Cl)cc3)cncc2s1	pIC50 [15]: 5.66
7.54	0.09	0.152	0.204	–	18 µM (≈ 5.89 µg/mL)	CC(=O)Nc1ccc(Oc2cncc3sc(C(N)=O)cc23)cc1	–
7.23	–	–	–	–	–	O=C(c1cc2c(Oc3ccc(Cl)cc3)cncc2s1)C1CC1	–
8.28	0.002	0.001	0.002	–	–	CNC(=O)c1cc2c(Oc3ccc(I)cc3)cncc2s1	–
8.96	–	–	–	11 ×10⁻⁶ cm/s	–	Clc1ccc(Oc2cncc3sc(-c4nnn[nH]4)cc23)cc1	pEC50 [5]: < 5.00; pEC50 [6]: < 5.00
8.29	0.153	0.127	0.109	–	8 µM (≈ 2.36 µg/mL)	N#Cc1ccc(Oc2cncc3sc(C(N)=O)cc23)cc1	–
–	–	–	–	–	–	CN1CC[C@H](c2c(O)cc(O)c3c(=O)cc(-c4ccccc4Cl)oc23)[C@H](O)C1 [ALVOCIDIB]	pEC50 [5]: 7.47
8.96	–	–	–	24 ×10⁻⁶ cm/s	–	FC(F)(F)Oc1ccc(Oc2cncc3sc(-c4nnn[nH]4)cc23)cc1	pEC50 [5]: < 5.00; pEC50 [6]: < 5.00
8.26	–	–	–	9.1 ×10⁻⁶ cm/s	–	Fc1ccc(Oc2cncc3sc(-c4nnn[nH]4)cc23)cc1	–
8.80	–	–	–	12 ×10⁻⁶ cm/s	–	Cc1ccc(Oc2cncc3sc(-c4nn[nH]n4)cc23)cc1	pEC50 [5]: < 5.00; pEC50 [6]: < 5.00
7.96	–	–	–	–	< 1 µM	NC(=O)c1cc2c(Oc3ccc(Cl)cc3)cnc(Cl)c2s1	–
7.00	–	–	–	–	–	CC(C)NC(=O)c1cc2c(Oc3ccc(Cl)cc3)cncc2s1	–
7.62	0.008	0.007	0.009	–	–	O=C(NC1CC1)c1cc2c(Oc3ccc(Cl)cc3)cncc2s1	–
7.80	–	–	–	–	< 1 µM	NC(=O)c1cc2c(Oc3ccc(Cl)cc3)cnc(F)c2s1	–
7.92	0.021	0.032	0.028	–	< 1 µM	NC(=O)c1cc2c(Oc3ccc(OC(F)(F)F)cc3)cncc2s1	pEC50 [5]: < 5.00; pEC50 [6]: < 5.00
8.82	0.0187	0.023	0.041	–	5.5 µM (≈ 1.76 µg/mL)	NC(=O)c1cc2c(Oc3ccc(Cl)cc3)cnc(N)c2s1	pIC50 [15]: 5.96; pEC50 [5]: 5.17; pEC50 [6]: 5.27; Activity [16]: Active; Activity [17]: Active; Ratio [9]: 1000
